ABCB6 inh 2 – blocks the human ABCB6 transporter | AID 602162 | Q9NP58 | fluorescence ratio to DMSO, % at 10 µM | K562-ABCB6 porphyrin accumulation, flow cytometry, 1 h; hits give low values | actives 0.19% (n = 360,000);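 active means fluorescence ratio to DMSO below 75%, the collection mean minus 3 SD; inconclusive means too few cells collected in the well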;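 further: signal is porphyrin accumulated inside mitochondria; lower ratio means ABCB6 inhibition with less porphyrin fluorescence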
Myeloid diff 2 – compounds promoting myeloid differentiation. actives 1% (n = 360,000). AID 624256. ER-HoxA9 myeloid progenitors, lysozyme-GFP differentiation, flow cytometry. calls only at 10 µM;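 active means normalized GFP-positive differentiation at or above the plate's own cutoff, the solvent-only control mean plus 3 SD; inconclusive means no clear call, values can overlap the other calls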;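 further: cells exposed to compound for four days before flow analysis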
ATG4B inhibitor – inhibitors of human ATG4B cysteine protease | ATG4B cleavage of LC3-PLA2, NBD-HPC fluorescence, 1 h | inhibition, % at 8.33 µM | actives 0.51% (n = 340,000) | AID 504462; in the data active means inhibition above about 40%
Target sequence (Q9Y4P1 whole entry, looked up): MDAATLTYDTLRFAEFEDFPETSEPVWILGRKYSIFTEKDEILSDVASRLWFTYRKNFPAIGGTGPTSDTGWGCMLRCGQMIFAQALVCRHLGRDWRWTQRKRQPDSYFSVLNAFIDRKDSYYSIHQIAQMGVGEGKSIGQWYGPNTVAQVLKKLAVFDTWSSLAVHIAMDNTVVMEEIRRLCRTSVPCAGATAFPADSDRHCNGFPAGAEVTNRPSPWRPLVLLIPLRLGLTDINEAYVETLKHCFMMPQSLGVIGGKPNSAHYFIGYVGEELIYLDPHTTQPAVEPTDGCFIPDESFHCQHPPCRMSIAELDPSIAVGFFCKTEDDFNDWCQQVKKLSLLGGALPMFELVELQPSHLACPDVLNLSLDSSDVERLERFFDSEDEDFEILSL
Exocytosis inh – blocks lytic granule exocytosis | TALL-104 LAMP-1 surface exposure, flow cytometry; cells stimulated with thapsigargin and PMA | inhibition, % at 10 µM | actives 0.66% (n = 360,000);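 active means inhibition above about 55%, limit read from the data; inconclusive means no clear call, values can overlap the other calls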
Arrestin-AP2 inh – inhibitors of human beta-arrestin and AP2 interaction; AID 504490; actives 0.31% (n = 340,000); inhibition, % at 10 µM; FITC-arrestin peptide / GST-AP2 beads, flow cytometry; AP2 beta2 appendage carries R879A mutation;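 active means inhibition above a set limit, near 3 SD of compounds lacking own fluorescence, cut at about 54% in these data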
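Test system: GST-tagged AP2 beta2-adaptin appendage (R879A) on 4 µm glutathione beads; also added: fluorescein-tagged arrestin peptide at 50 nM final; timing: 12 min plus 1 h, RT; signal: flow cytometry, FL1 (488/535 nm); read-out: percent drop in bead-associated FITC signal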
NRP1-CendR mod – NRP-1/CendR interaction modulation | inhibition, % at 25 µM | FAM-RPARPAR peptide binding to NRP-1, fluorescence polarization | actives 0.85% (n = 360,000) | O14786;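 active means inhibition or corrected inhibition above about 18%, plus a signal ratio from 0.5 to 1.5, limit read from the data, passing the limit was not always enough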
Arr-AP2 CP1 – blocks beta-arrestin peptide binding to human AP2 | shares compounds with Arrestin-AP2 inh | GST-AP2 beads, FITC arrestin peptide binding, flow cytometry; GST-fused beta2-adaptin appendage, R879A mutant | inhibition, % at 10 µM | actives 2% (n = 1,300) | AID 504908;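 active means inhibition above a set limit, roughly 3 SD of non-fluorescent compound noise, cut at about 38% in these data; inactive means inhibition at or below that limit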;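 further: loss of bead fluorescence from 50 nM FITC arrestin peptide bound to appendage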
GST GSH counter – disrupts GST binding to glutathione beads, arrestin-AP2 artifact; inhibition, % at 10 µM; AID 588338; shares compounds with Arrestin-AP2 inh; GST-fluorescein binding to GSH beads, fluorescence, counter-screen; actives 2% (n = 1,300);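 active means inhibition above 50%, about 3 SD of the inhibition seen with non-fluorescent compounds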;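 further: fluorescein maleimide labelled GST captured on 4 micron glutathione beads; higher means more loss of bead fluorescence from quenching or blocked binding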
Large screens that a line does not name were inactive (follow-up assays come after a bar, where shown). This is a sample that favours compounds with a hit; in the whole collection about 3.3% have one here.

Cn1c(Cl)c(/C=N/OC(=O)c2ccccc2Cl)c2ccccc21	Arrestin-AP2 inh 54 | Arr-AP2 CP1 inactive | GST GSH counter inactive
CC(C)(C)N(Cc1ccccc1)C(=O)CN1C(=O)NC2(CCCCCC2)C1=O	none
CC1CCN(c2ccc3nnc(CCC(=O)N4CCN(c5ccc(F)cc5)CC4)n3n2)CC1	Myeloid diff 2 inconclusive
COc1ccc(OC)c(-c2csc(NC(=O)CN3C(=O)NC4(CCCC4)C3=O)n2)c1	Arrestin-AP2 inh 67.7 | Arr-AP2 CP1 inactive | GST GSH counter inactive
COc1ccc2oc(C(=O)Nc3nc(C)cs3)c(C)c2c1	Arrestin-AP2 inh 62.8 | Arr-AP2 CP1 inactive | GST GSH counter inactive
COc1ccc(OC)c2c1C(=O)C(Cl)=C(Cl)C2=O	Myeloid diff 2 inconclusive, Exocytosis inh 93, Arrestin-AP2 inh 87 | Arr-AP2 CP1 72 | GST GSH counter inactive
CCOC(=O)C1CCN(c2cc3c(cc2NC(=O)c2cc(OC)ccc2Br)n(C)c(=O)n3C)CC1	none | Arr-AP2 CP1 inactive | GST GSH counter inactive
O=C(O)CSc1c(-c2ccccc2)c2cc(Cl)ccc2[nH]c1=O	none
CCCSc1ccc([C@@H]2[C@@H]3C(=O)N(C)C(=O)[C@@H]3[C@]3(C(=O)OC)CCCN23)cc1OC	Arrestin-AP2 inh 60 | Arr-AP2 CP1 inactive | GST GSH counter inactive
O=C(NCC1(N2CCCCC2)CCCCC1)c1cccc(S(=O)(=O)Nc2ccc(F)cc2)c1	none | Arr-AP2 CP1 inactive | GST GSH counter inactive
COc1ccc(OC)c2c1C(=O)c1ccccc1C2=O	none (no result: ABCB6 inh 2, Myeloid diff 2, Exocytosis inh, Arrestin-AP2 inh, NRP1-CendR mod)
COC(c1ccccc1)c1nnc(CCC(=O)N2CCN(C3CCCC3)CC2)o1 (centres undefined)	Arrestin-AP2 inh 69 | Arr-AP2 CP1 inactive | GST GSH counter inactive
O=C(NC1CCCCC1)C(c1ccc(F)cc1)N(CCCN1CCOCC1)C(=O)c1ccc(CN2CCOCC2)o1 (centres undefined)	none (no result: Myeloid diff 2)
CCCC(/C=C/c1ccc(OC(C)=O)cc1)=C1/c2ccccc2C(=O)N1c1ccccc1	none
CCOC(=O)C1(Cc2cccc(Cl)c2)CCCN(C(=O)c2cn[nH]c2)C1 (centres undefined)	Arrestin-AP2 inh 67 | Arr-AP2 CP1 inactive | GST GSH counter inactive
CN1CCN(C(=O)c2ccc3c(Cl)c4c(nc3c2)CCCC4)CC1	Arrestin-AP2 inh 64 | Arr-AP2 CP1 inactive | GST GSH counter inactive
NC1=C(Br)C(=O)c2ccccc2C1=O	none
CC(=O)Nc1cccc(-c2csc(N)n2)c1	Arrestin-AP2 inh 55 | Arr-AP2 CP1 inactive | GST GSH counter inactive
CCN(C(=O)Cn1c(=O)oc2cc(S(=O)(=O)N3CCCC3)ccc21)c1ccc(OC)cc1	none
O=C(CSc1nnc(C2CC2)n1-c1ccccc1)N1CCCC1	none
CC/S(=N\S(=O)(=O)c1ccc(C)cc1)c1ccccc1 (centres undefined)	none
CCCCOc1ccc(C(=O)N(C)CC(=O)Nc2ccc(C)cc2)cc1	none (no result: Myeloid diff 2)
CC(C)CNC(=O)c1cc(S(=O)(=O)N2CCOCC2)ccc1N1CCCC1	Arrestin-AP2 inh 55.2 | Arr-AP2 CP1 inactive | GST GSH counter inactive
COc1ccc(-c2ccc(N(C)C)cc2)cc1[C@H]1[C@H]2C=CC[C@@H](C)[C@@H]2C(=O)N1Cc1ccccc1	none
O=C(COc1ccc(Cl)cc1)NCCCNC(=O)c1cnccn1	none
CCn1cc(C(=O)OCC(=O)c2ccccc2)c(=O)c2ccc(C)nc21	none
COc1ccccc1C(=O)Nc1nnc(S(=O)(=O)N2CCCCC2)s1	Arrestin-AP2 inh 64 | Arr-AP2 CP1 inactive | GST GSH counter inactive

Source: PubChem
